In data set [1] the target is T1, Amine oxidase [flavin-containing] A (Homo sapiens, UniProt P21397).
T1 sequence (P21397 whole entry): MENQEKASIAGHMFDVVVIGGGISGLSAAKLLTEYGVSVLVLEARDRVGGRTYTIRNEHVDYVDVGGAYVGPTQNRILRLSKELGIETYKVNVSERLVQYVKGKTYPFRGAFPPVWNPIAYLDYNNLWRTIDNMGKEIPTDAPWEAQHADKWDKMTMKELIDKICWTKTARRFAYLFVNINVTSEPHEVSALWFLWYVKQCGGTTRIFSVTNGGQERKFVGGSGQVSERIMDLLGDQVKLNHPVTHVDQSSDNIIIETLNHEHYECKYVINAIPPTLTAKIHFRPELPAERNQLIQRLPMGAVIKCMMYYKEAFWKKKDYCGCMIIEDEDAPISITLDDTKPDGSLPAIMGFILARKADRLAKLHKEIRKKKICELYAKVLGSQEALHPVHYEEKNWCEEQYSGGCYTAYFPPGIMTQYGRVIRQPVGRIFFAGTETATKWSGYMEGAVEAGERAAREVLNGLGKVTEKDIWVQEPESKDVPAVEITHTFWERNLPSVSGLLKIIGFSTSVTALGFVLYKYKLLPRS
In words: Inhibition of recombinant human MAO-A at 100 uM using kynuramine as substrate after 20 mins by fluorescence spectrophotometric analysis. In outline:
(§1)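 Recombinant human enzyme from insect-cell microsomes, MAO-A 0.0075 or MAO-B 0.015 mg protein/mL, in 100 mM potassium phosphate pH 7.4 made isotonic with KCl. Kynuramine 50 µM, inhibitor up to 100 µM, DMSO 4% final. 20 min at 37 °C, stopped with 2 N NaOH. 4-Hydroxyquinoline read by fluorescence (ex 310/em 400 nm) against a calibration curve.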

The target in data set [2] is T2, Amine oxidase [flavin-containing] B (Homo sapiens, UniProt P27338).
T2 sequence (P27338 whole entry): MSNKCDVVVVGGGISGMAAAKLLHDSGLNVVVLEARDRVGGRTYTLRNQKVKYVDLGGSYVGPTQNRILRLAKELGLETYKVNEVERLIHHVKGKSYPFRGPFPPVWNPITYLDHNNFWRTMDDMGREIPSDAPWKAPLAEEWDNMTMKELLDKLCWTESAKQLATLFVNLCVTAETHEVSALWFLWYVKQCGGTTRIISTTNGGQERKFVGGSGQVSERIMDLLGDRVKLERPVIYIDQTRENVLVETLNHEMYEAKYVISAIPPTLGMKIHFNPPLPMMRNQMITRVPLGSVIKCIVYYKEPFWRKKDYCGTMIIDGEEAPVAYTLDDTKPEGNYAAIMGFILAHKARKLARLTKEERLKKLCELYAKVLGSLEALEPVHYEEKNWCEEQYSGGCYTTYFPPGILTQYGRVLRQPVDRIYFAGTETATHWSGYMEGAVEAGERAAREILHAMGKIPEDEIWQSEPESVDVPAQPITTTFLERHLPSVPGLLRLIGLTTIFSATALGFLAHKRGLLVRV
In words: Inhibition of recombinant human MAO-B using kynuramine as substrate after 20 mins by fluorescence spectrophotometric analysis.

The next data set is filed under the species Homo sapiens. Briefly: Selectivity index, ratio of IC50 for recombinant human MAO-A by IC50 for recombinant human MAO-B. The method in brief: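 IC50 values for MAO-A and MAO-B taken from kynuramine fluorescence assays (0.003–100 µM inhibitor, 20 min at 37 °C) and fitted by one-site competition. Triplicate means. Index is IC50(MAO-A)/IC50(MAO-B).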
Data set [3] has as its target T2, Amine oxidase [flavin-containing] B. In words: Inhibition of recombinant human MAO-B using kynuramine as substrate assessed as enzyme activity recovered after 20 mins by fluorescence spectrophotometric analysis. The arrangement: scale not given: the % may be the effect or the level left. The method in brief:
(§2)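 Pre-incubated 15 min at 37 °C, then dialysed 24 h at 4 °C (10 kDa cut-off) with buffer changes at 3 and 7 h. Diluted twofold with kynuramine (50 µM final), run 20 min at 37 °C, read by fluorescence. Triplicate; activity relative to inhibitor-free dialysed control.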

Data set [4] shares this target. In words: Competitive inhibition of recombinant human MAO-B using kynuramine as substrate after 20 mins by Lineweaver-Burk plot analysis. The method in brief:
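Human MAO-B (insect-cell microsome, 0.015 mg/mL final) in 100 mM potassium phosphate pH 7.4 made isotonic with KCl. Six Lineweaver-Burk plots: one without inhibitor and five at 1/4, 1/2, 3/4, 1 and 1 1/4 × IC50. Kynuramine 15–250 µM, eight levels per plot. 20 min at 37 °C, NaOH stop, 4-hydroxyquinoline fluorescence. Ki taken from slopes plotted against inhibitor concentration.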

For data set [5] the target is unchanged. Briefly: Reversible inhibition of recombinant human MAO-B using kynuramine as substrate assessed as recovery of enzyme activity at 4 times IC50 preincubated for 15 mins followed by dialysis for 24 hrs and subsequent addition of substrate measured after 20 mins by fluorescence spectrophotometric analysis relative to control. The arrangement: scale not given: the % may be the effect or the level left. The method in brief:
as §2

Data set [6] has the same target. Briefly: Inhibition of recombinant human MAO-B at 100 uM using kynuramine as substrate after 20 mins by fluorescence spectrophotometric analysis. In outline: as §1

Usually IC50 stands for the concentration needed to halve the response being measured. `O=C(CSc1nc(O)c2ccccc2n1)c1ccccc1`: the “inhibition (INH)” value in data set [1] was “Not Active”. For the same compound, the IC50 in data set [2] worked out at 31800 nM. Moreover, the Ratio IC50 in the data set filed under Homo sapiens was over 3.1.
With `Oc1nc(SCc2cccc(Cl)c2)nc2ccccc12`, in data set [1], the “inhibition (INH)” value is given as “Not Active”. The IC50 in data set [2] came out at 230 nM. Besides, the Ratio IC50 in the data set filed under Homo sapiens is over 435.
`Oc1nc(SCCOc2ccccc2)nc2ccccc12`: in data set [1], the “inhibition (INH)” value is recorded as “Not Active”. Besides, the IC50 in data set [2] was found to be 1240 nM. Moreover, the Ratio IC50 in the data set filed under Homo sapiens is over 81.
On the same counts, the results for `O=c1[nH]c(SCc2ccc(Br)cc2)nc2ccccc12` are “Not Active”, 779 nM and over 128.
On the same counts, the results for `Oc1nc(SCc2cccc(F)c2)nc2ccccc12` are “Not Active”, 2500 nM and over 40.
The term Ki denotes a measure of affinity in units of concentration, obtained from inhibition or displacement. For the compound `O=c1[nH]c(SCc2cccc(I)c2)nc2ccccc12`, in data set [1], the “inhibition (INH)” value was “Not Active”. For the same compound, in data set [2], the IC50 came to 142 nM. For the same compound, in the data set listed under Homo sapiens, the Ratio IC50 was over 704. The Activity in data set [3] worked out at 46%; in data set [5], 108%. Further, in data set [4], the Ki was 68 nM.
Consider `O=c1[nH]c(SCc2ccc(C(F)(F)F)cc2)nc2ccccc12`, for which, in data set [1], the “inhibition (INH)” value was “Not Active”. In addition, in data set [2], the IC50 stood at 700 nM. For the same compound, in the data set filed under Homo sapiens, the Ratio IC50 is over 143.
On to `O=c1[nH]c(SCCCc2ccccc2)nc2ccccc12`, for which the “inhibition (INH)” value in data set [1] is reported as “Not Active”. Besides, in data set [2], the IC50 was determined as 5990 nM. In addition, in the data set listed under Homo sapiens, the Ratio IC50 is over 17.
On to `O=c1[nH]c(SCc2cccc(Br)c2)nc2ccccc12`, for which the “inhibition (INH)” value in data set [1] is given as “Not Active”. Further, in data set [2], the IC50 was determined as 208 nM. Besides, the Ratio IC50 in the data set listed under Homo sapiens was over 481.
On the same counts, the results for `Oc1nc(SCc2ccc(Cl)cc2)nc2ccccc12` are “Not Active”, 482 nM and over 207.
As for `O=c1[nH]c(SCc2ccccc2)nc2ccccc12`, the “inhibition (INH)” value in data set [1] is recorded as “Not Active”. In addition, the IC50 in data set [2] came to 3030 nM. Also, the Ratio IC50 in the data set filed under Homo sapiens was over 33.
As to `O=c1[nH]c(SCc2ccc(I)cc2)nc2ccccc12`, the “inhibition (INH)” value in data set [1] and in data set [6] was “Not Active” in each case.
For `O=c1[nH]c(SCc2ccncc2)nc2ccccc12`, the “inhibition (INH)” value in data set [1] and in data set [6] was “Not Active” in each case.
As for `O=c1[nH]c(SCc2ccc(F)cc2)nc2ccccc12`, the “inhibition (INH)” value in data set [1] is “Not Active”. The IC50 in data set [2] was determined as 566 nM. Also, the Ratio IC50 in the data set listed under Homo sapiens is over 177.
